In ChEMBL document CHEMBL1126156, “Multivariate analysis by the minimum spanning tree method of the structural determinants of diphenylethylenes and triphenylacrylonitriles implicated in estrogen receptor binding, protein kinase C activity, and MCF7 cell proliferation” (J Med Chem, 1992):

Legend:
MCF7S [1] = assay: Cytostatic activity against MCF-7 cell proliferation.; type: functional, Homo sapiens; set-up: concentration or dose not given beside the values
Method in brief: (§1)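 MCF-7 cells in phenol red-free charcoal-treated medium given 10⁻⁶ M E2 plus test compound (3–10 μM), 6 days of growth. DNA expressed as percent of E2-treated cells. IC30 is the concentration giving 30% inhibition. Percent inhibition taken at 10⁻⁵ M, or at 10⁻⁶ M in a second series. Means of two experiments.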

MCF7S [2] = assay: Agonistic activity in MCF-7 cell proliferation.; type: functional, Homo sapiens
Method in brief: (§2)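 MCF-7 cells grown in phenol red-free medium with 5% dextran-coated charcoal-treated serum, tested 10 pM to 1 μM. DNA content read after growth. Agonism expressed relative to the maximum response with E2 (=100%), whatever the concentration. EC50 (50% of maximum response) taken from two separate experiments.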

Rattus norvegicus = organism: Rattus norvegicus; assay: Percent stimulation or inhibition of protein kinase C III activity for protamine sulfate in the presence of EGTA.; set-up: concentration or dose not given beside the values; details: values are per cent of control
Method in brief: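 Rat brain type III (α) PKC, purified, with protamine sulfate as substrate and 0.5 mM EGTA in place of Ca2+, phosphatidylserine and diolein; 5 mM magnesium acetate, 10 μM [32P]ATP. Most compounds at 10⁻⁴ M; percent of control activity.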

[3] = target: T1, Protein kinase C, PKC; classical (Rattus norvegicus) (UniProt P05696+P68403+P63319); assay: The percent stimulation or inhibition of protein kinase C III activity was determined for phosphatidylserine (PS) and diolein(PS+DO) in the presence of [Ca2+]; type: protein assay; set-up: concentration or dose not given beside the values; details: values are per cent of control
Method in brief: (§3)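 Type III (α) PKC purified from rat brain soluble fraction, assayed with calf thymus H1 histone, 0.1 mM Ca2+, 5 mM magnesium acetate, 10 μM [32P]ATP, 2 μg/mL phosphatidylserine plus 0.2 μg/mL diolein. Compounds mostly at 10⁻⁴ M; activity expressed as percent of control.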

[4] = target: T1, Protein kinase C, PKC; classical (Rattus norvegicus); assay: Percent stimulation or inhibition of protein kinase C III activity for phosphatidylserine (PS) in the presence of [Ca2+].; type: protein assay; set-up: concentration or dose not given beside the values; details: values are per cent of control
Method in brief: (§4)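 Purified type III (α) PKC from rat brain soluble fraction. Substrate calf thymus H1 histone with 0.1 mM Ca2+, 5 mM magnesium acetate, 10 μM [32P]ATP and 2 μg/mL phosphatidylserine, no diolein. Most compounds at 10⁻⁴ M, given as percent of control activity.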

[5] = target: T1, Protein kinase C, PKC; classical (Rattus norvegicus); assay: Percent stimulation or inhibition of protein kinase C with [Ca2+] for phosphatidylserine and diolein(PS+DO); type: protein assay; set-up: concentration or dose not given beside the values; details: values are per cent of control; method in brief: as §3
BT-20 [6] = assay: (§5) Cytotoxic effect on ER-negative BT20 cell proliferation; type: functional, Homo sapiens; set-up: concentration or dose not given beside the values
Method in brief: (§6)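 ER-negative BT20 cells, no E2, test compound at 3–10 μM for 6 days. DNA read as percent of untreated control. IC30 is the concentration inhibiting growth by 30%; percent inhibition taken at 10⁻⁵ M. Means of two experiments, triplicate wells.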

[7] = target: Estrogen receptor (Bos taurus) (UniProt Q9XSB5+P49884); assay: Relative binding affinity for calf uterus estrogen receptor after 2 hr at 0 degree C; type: protein assay
Method in brief: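 Calf uterus cytosol ER incubated 2 h at 0 °C with [6,7-3H]-17β-estradiol and competitor. RBA given relative to estradiol (=100%), mean of at least four determinations.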

MCF7S [8] = assay: Antagonist activity against MCF-7 cell proliferation; type: functional, Homo sapiens
Method in brief: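 Phenol red-free MCF-7 cultures with 5% dextran-coated charcoal-treated serum, stimulated by 0.1 nM E2. Proliferation read as DNA content after 8 days relative to E2 alone. Percent antagonism is the inhibition at 10⁻⁶ M test compound versus 10⁻¹⁰ M E2. IC50 (50% of maximum response) from two separate experiments.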

MCF7S [9] = assay: Agonist activity against MCF-7 cell proliferation; type: functional, cell-based; details: Homo sapiens; method in brief: as §2
BT-20 [10] = assay: as §5; type: functional; details: Homo sapiens; method in brief: as §6
MCF7S [11] = assay: Cytotoxic effect on MCF-7 cell proliferation; type: functional; details: Homo sapiens; method in brief: as §1
[12] = target: T1, Protein kinase C, PKC; classical (Rattus norvegicus); assay: Percent stimulation or inhibition of protein kinase C with [Ca2+] for phosphatidylserine (PS); type: protein assay; method in brief: as §4

SMILES | Inhibition (MCF7S [1]) | Agonism (MCF7S [2]) | residual activity (Rattus norvegicus) | residual activity [3] | residual activity [4] | residual activity [5] | Inhibition (BT-20 [6]) | RBA [7] | Antagonism (MCF7S [8]) | EC50 (MCF7S [9]) | IC30 (BT-20 [10]) | IC30 (MCF7S [11]) | residual activity ([12]; values are per cent of control) | residual activity [12]
N#CC(=C(c1ccc(O)cc1)c1ccc(O)cc1)c1ccc(O)cc1 | 39% | 85% | 33% | 32% | 38% |  |  |  |  |  |  |  |  | 
CC/C(=C(\c1ccccc1)c1ccc(OCCN(C)C)cc1)c1ccccc1 [TAMOXIFEN] | 49% | 21% | 107% |  | 49% | 21% |  |  |  |  |  |  |  | 
N#CC(=C(c1ccccc1)c1ccccc1)c1ccc(O)cc1 | 8% | 90% | 103% | 113% | 92% |  |  |  |  |  |  |  |  | 
Cc1ccc(/C(=C(/C#N)c2ccc(O)cc2)c2ccc(O)cc2)cc1 | 35% | 69% | 90% | 80% | 113% |  |  |  |  |  |  |  |  | 
Oc1ccc(C(=C2CCCCC2)c2ccc(O)cc2)cc1 | 12% | 97% | 91% | 81% | 111% |  | 12% | 26% | 23% | 0.00451 µM |  |  |  | 
NCC(=C(c1ccc(O)cc1)c1ccc(O)cc1)c1ccccc1 | 19% | 76% | 20% | 53% | 78% |  | 24% | 9.7% | 20% | 0.00014 µM | 20 µM |  |  | 
N#C/C(=C(/c1ccccc1)c1ccc(O)cc1)c1ccc(O)cc1 | 17% | 98% | 86% | 87% | 94% |  |  |  |  |  |  |  |  | 
COc1ccc(/C(=C(\C#N)c2ccccc2)c2ccc(O)cc2)cc1 | 36% | 26% | 100% | 100% | 100% |  |  |  |  |  |  |  |  | 
N#C/C(=C(\c1ccccc1)c1ccc(O)cc1)c1ccccc1 | 30% | 99% | 90% |  | 107% | 87% |  |  |  |  |  |  |  | 
CC(C)N(CCOc1ccc(C(C#N)=C(c2ccccc2)c2ccccc2)cc1)C(C)C | 30% | 93% | 103% | 23% |  |  | 36% | 0.1% | 10% | 0.011 µM | 9 µM | 10 µM | 46% | 
CCN(CC)CCOc1ccc(C(=C(C#N)c2ccccc2)c2ccc(OCCN(CC)CC)cc2)cc1 | 94% | 62% | 101% | 10% | 20% |  |  |  |  |  |  |  |  | 
CCC(=C(c1ccc(O)cc1)c1ccc(OCCN(C)C)cc1)c1ccccc1 | 81% | 10% | 94% | 2% | 27% |  |  |  |  |  |  |  |  | 
COc1ccc(/C(=C(/C#N)c2ccccc2)c2ccc(O)cc2)cc1 | 13% | 25% |  |  | 100% | 100% |  |  |  |  |  |  |  | 100%
CC(C)Oc1ccc(/C(=C(/C#N)c2ccccc2)c2ccc(O)cc2)cc1 | 57% | 22% |  |  |  | 94% |  |  |  |  |  |  |  | 170%
N#C/C(=C(/c1ccccc1)c1ccc(O)cc1)c1ccccc1 | 12% | 94% | 94% | 104% | 96% |  |  |  |  |  |  |  |  | 
N#CC(=C(c1ccccc1)c1ccccc1)c1ccccc1 | 16% | 68% | 106% | 106% | 126% |  |  |  |  |  |  |  |  | 
N#CC(=C(c1ccc(O)cc1)c1ccc(O)cc1)c1ccccc1 | 30% | 62% | 50% | 42% | 94% |  |  |  |  |  |  |  |  | 
